Measured values published in ChEMBL document CHEMBL3603779, “Identification and Optimization of Benzimidazole Sulfonamides as Orally Bioavailable Sphingosine 1-Phosphate Receptor 1 Antagonists with in Vivo Activity” (J Med Chem, 2015).
Activity calls are given as the source filed them. No cut-off for these calls is given here.

What was measured:
Mus musculus [1] = test: Increase in pulmonary vascular permeability in NCr mouse lung assessed as induction of capillary leakage in at 20 mg/kg, po administered a single oral dose by Evans blue dye assay; assay type: functional, organism-based
Outline: (§1)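 Female NCr nude mice (4 per cohort) given a single oral dose, 20 or 50 mg/kg, or vehicle (0.5% HPMC, 0.1% Tween 80). Evans blue dye (20 mg/kg) injected 1 h later. After 30 min, mice anesthetized and perfused with 0.9% saline; lung dye measured by spectrophotometry and normalized to vehicle-treated animals.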

[2] = Half life in Han Wistar rat at 3 mg/kg, iv by LCMS/MS method; assay type: ADME, organism-based; details: in vivo
[3] = Cmax in beagle dog at 10 mg/kg, po by LCMS/MS method; assay type: ADME, organism-based, Canis lupus familiaris; design: dose 10 mg/kg, route oral; details: in vivo
COLO 205 [4] = test: Increase in pulmonary vascular permeability in tumor of human COLO205 cells xenografted NCr mouse assessed as induction of capillary leakage in at 20 mg/kg, po by Evans blue dye assay; assay type: functional, organism-based
[5] = Half life in beagle dog at 2.5 mg/kg, iv by LCMS/MS method; assay type: ADME, organism-based, Canis lupus familiaris; details: in vivo
[6] = Clearance in beagle dog at 2.5 mg/kg, iv by LCMS/MS method; assay type: ADME, organism-based, Canis lupus familiaris; details: in vivo
[7] = Volume of distribution at steady state in Han Wistar rat at 3 mg/kg, iv by LCMS/MS method; assay type: ADME, organism-based; details: in vivo, read-out: Vdss
[8] = target: Voltage-gated inwardly rectifying potassium channel KCNH2 (Homo sapiens, UniProt Q12809)
Chain of Voltage-gated inwardly rectifying potassium channel KCNH2 (Q12809 whole entry): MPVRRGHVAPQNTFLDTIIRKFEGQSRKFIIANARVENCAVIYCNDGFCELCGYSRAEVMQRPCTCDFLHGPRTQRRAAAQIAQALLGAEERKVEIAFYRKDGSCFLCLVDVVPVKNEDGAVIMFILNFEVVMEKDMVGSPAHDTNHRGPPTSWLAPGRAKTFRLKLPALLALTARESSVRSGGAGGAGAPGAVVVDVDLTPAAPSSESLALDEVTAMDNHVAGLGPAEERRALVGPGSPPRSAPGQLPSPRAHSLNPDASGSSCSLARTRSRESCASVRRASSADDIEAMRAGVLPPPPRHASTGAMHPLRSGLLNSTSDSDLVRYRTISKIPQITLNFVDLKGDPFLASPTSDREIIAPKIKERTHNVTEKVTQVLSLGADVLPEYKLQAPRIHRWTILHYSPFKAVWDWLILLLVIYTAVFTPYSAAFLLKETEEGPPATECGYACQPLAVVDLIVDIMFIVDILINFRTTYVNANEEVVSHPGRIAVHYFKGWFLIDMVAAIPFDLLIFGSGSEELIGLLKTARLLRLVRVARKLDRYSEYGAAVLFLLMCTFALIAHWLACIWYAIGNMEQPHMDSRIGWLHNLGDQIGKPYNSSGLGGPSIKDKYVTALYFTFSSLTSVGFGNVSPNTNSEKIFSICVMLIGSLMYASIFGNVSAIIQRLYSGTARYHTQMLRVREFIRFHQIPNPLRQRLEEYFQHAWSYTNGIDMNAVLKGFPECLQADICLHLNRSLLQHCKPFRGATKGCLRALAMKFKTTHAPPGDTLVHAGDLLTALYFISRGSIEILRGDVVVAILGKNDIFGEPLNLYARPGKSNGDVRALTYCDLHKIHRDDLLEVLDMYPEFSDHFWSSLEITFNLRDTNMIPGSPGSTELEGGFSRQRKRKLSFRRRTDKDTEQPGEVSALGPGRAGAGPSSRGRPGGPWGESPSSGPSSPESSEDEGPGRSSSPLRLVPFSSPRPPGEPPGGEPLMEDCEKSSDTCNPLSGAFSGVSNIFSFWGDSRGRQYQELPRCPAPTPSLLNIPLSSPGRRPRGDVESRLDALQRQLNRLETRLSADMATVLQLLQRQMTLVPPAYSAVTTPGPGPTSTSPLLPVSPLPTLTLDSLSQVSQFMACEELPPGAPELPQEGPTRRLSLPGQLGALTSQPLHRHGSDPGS

Calu-6 [9] = test: Increase in pulmonary vascular permeability in tumor of human Calu6 cells xenografted NCr mouse assessed as induction of capillary leakage in at 20 mg/kg, po by Evans blue dye assay; assay type: functional, organism-based
[10] = Clearance in Han Wistar rat at 3 mg/kg, iv by LCMS/MS method; assay type: ADME, organism-based; details: in vivo
[11] = Oral bioavailability in beagle dog at 10 mg/kg by LCMS/MS method; assay type: ADME, organism-based, Canis lupus familiaris; details: in vivo
[12] = Volume of distribution at steady state in beagle dog at 2.5 mg/kg, iv; assay type: ADME, organism-based, Canis lupus familiaris; details: in vivo, read-out: Vdss
[13] = Cmax in beagle dog at 5 mg/kg, po by LCMS/MS method; assay type: ADME, organism-based, Canis lupus familiaris; design: dose 5 mg/kg, route oral; details: in vivo
[14] = Clearance in Han Wistar rat at 4 mg/kg, iv by LCMS/MS method; assay type: ADME, organism-based; details: in vivo
[15] = Volume of distribution at steady state in beagle dog at 2 mg/kg, iv by LCMS/MS method; assay type: ADME, organism-based, Canis lupus familiaris; details: in vivo, read-out: Vdss
[16] = Clearance in beagle dog at 2 mg/kg, iv by LCMS/MS method; assay type: ADME, organism-based, Canis lupus familiaris; details: in vivo
[17] = Half life in beagle dog at 2 mg/kg, iv by LCMS/MS method; assay type: ADME, organism-based, Canis lupus familiaris; details: in vivo
[18] = Half life in Han Wistar rat at 4 mg/kg, iv by LCMS/MS method; assay type: ADME, organism-based; details: in vivo
Calu-6 [19] = test: Increase in pulmonary vascular permeability in tumor of human Calu6 cells xenografted NCr mouse assessed as induction of capillary leakage in at 50 mg/kg, po by Evans blue dye assay; assay type: functional, organism-based
[20] = Antitiumor activity against human Calu6 cells xenografted in NCr mouse assessed as tumor growth at 50 mg/kg, po bid dosed on day 11 to 33; assay type: functional; details: Calu-6, po, read-out: GI
Outline: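 Calu6 xenografts in female NCr-nude mice, oral dosing twice daily. Schedules: 20 mg/kg BID on days 13-32, or 50 mg/kg BID on days 11-33. Vehicle (HPMC) controls n=20, treated n=14. Tumor volume compared with controls.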

Mus musculus [21] = test: Increase in pulmonary vascular permeability in NCr mouse lung assessed as induction of capillary leakage in at 50 mg/kg, po administered a single oral dose by Evans blue dye assay; assay type: functional, organism-based; outline: as §1
[22] = Oral bioavailability in beagle dog at 5 mg/kg by LCMS/MS method; assay type: ADME, organism-based, Canis lupus familiaris; details: in vivo
COLO 205 [23] = test: Increase in pulmonary vascular permeability in tumor of human COLO205 cells xenografted NCr mouse assessed as induction of capillary leakage in at 50 mg/kg, po by Evans blue dye assay; assay type: functional, organism-based
[24] = Volume of distribution at steady state in Han Wistar rat at 4 mg/kg, iv by LCMS/MS method; assay type: ADME, organism-based; details: in vivo, read-out: Vdss

For `CCn1c([C@@H](C)NS(=O)(=O)c2ccc(C#N)nc2)nc2cnc(C(F)(F)F)cc21`, the Activity (Mus musculus [1]) was “Active”, the half-life [2] was 2.4 h and the Cmax [3] was 31.1 µM. The Activity (COLO 205 [4]) was “inactive”, the half-life [5] was 4.9 h and the clearance [6] was 2 mL/min/kg. For the same compound, the Vd [7] was 1.2 L/kg, the IC50 [8] was > 200 µM and the Activity (Calu-6 [9]) was “inactive”. The clearance [10] was 8 mL/min/kg, the bioavailability [11] was 81% and the Vd [12] was 0.6 L/kg.
Compound `CCn1c([C@@H](C)NS(=O)(=O)c2ccc(C#N)nc2)nc2cnc(C3CC3)cc21` has a Cmax [13] of 10.7 µM, a clearance [14] of 10 mL/min/kg and a Vd [15] of 0.7 L/kg. For the same compound, the clearance [16] was 2 mL/min/kg, the half-life [17] was 4.6 h and the half-life [18] was 2.9 h. For the same compound, the Activity (Calu-6 [19]) was “inactive”, the inhibition in vivo at 50 mg/kg [20] was 32% and the Activity (Mus musculus [21]) was “Active”. The bioavailability [22] was 71%, the Activity (COLO 205 [23]) was “inactive” and the Vd [24] was 1.3 L/kg.
